Only some compounds are listed: those with a hit (about 0.66% of all), similar ones and a draw of the others.
AP complement: alternative pathway complement inhibition, orthogonal assay; Human serum alternative complement pathway, LPS-coated ELISA, C3 deposition; tested in compound mixtures; inhibition, % at 5 µM; actives 0.08% (n = 62,000);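 active = inhibition above 30% in each of the two pooled mixtures holding the compound, so the lower value exceeds 30%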;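 also: 0% = serum in Mg-EGTA without compound and 100% = EDTA serum blank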
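Assay system: Human serum alternative complement pathway, C3 deposition on LPS-coated wells | Incubation: 1 h serum-compound exposure at 37 °C | Doses: 5 µM per compound in ten-compound mixtures | Read-out: Percent inhibition | Technique: ELISA with HRP anti-human C3 antibody, TMB substrate, absorbance 450 nm | Replication: Two pool placements per compound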
BAP1 inh: human BAP1 deubiquitinase inhibition; recombinant BAP1, Ub-AMC hydrolysis fluorescence kinetic; active compounds read low; actives 0.48% (n = 72,000); calls only at 20 µM; Q92560; AID 436;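 active = activity remaining at or below 50% of control, provided the compound also passes the data quality filters; inactive = the rest, including low values that fail the filters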;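 also: 100% = DMSO wells rate and 0% = substrate alone blank rate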
Target sequence (Q92560 whole entry, looked up): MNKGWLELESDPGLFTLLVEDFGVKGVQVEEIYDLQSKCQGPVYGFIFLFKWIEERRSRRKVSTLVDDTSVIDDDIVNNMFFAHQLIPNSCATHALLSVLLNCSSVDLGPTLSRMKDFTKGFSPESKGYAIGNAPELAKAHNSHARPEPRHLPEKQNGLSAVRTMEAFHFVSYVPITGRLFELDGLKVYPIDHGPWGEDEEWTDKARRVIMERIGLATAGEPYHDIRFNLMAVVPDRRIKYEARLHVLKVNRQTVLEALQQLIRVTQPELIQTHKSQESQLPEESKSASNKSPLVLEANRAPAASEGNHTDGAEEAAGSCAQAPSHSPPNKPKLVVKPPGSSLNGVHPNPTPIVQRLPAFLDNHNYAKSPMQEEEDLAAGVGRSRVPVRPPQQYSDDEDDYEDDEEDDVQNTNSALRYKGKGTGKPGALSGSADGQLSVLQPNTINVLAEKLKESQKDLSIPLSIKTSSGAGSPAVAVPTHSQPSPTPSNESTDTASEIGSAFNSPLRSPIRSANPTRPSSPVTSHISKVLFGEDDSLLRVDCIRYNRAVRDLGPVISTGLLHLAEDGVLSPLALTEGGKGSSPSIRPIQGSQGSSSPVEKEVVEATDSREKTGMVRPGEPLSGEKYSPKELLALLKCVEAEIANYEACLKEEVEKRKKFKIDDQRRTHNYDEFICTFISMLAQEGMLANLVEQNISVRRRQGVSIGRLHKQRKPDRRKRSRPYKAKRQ
Ec RNAP inh: inhibitors of Escherichia coli RNA polymerase; P0A8V2; E. coli RNA polymerase, fluorescence transcription assay; inhibition, %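 (tested at 10 µM)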; actives 0.2% (n = 62,000); AID 559; in the data active = inhibition above about 20%;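 also: 0% = enzyme without compound and 100% = no enzyme blank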
Starred values were filed as active, the others as inactive; ! = not confirmed by another sample.

What do the screens show for `O=S1(=O)C=C(Sc2nc3cc(Cl)ccc3o2)c2ccccc21`?
AP complement: 18; BAP1 inh: inactive; Ec RNAP inh: 40*

Results for CCc1nnc(NC(=O)c2cc([N+](=O)[O-])ccc2Cl)s1 ?
BAP1 inh: inactive

Results for Cc1nn(C(=O)c2ccco2)c(-c2ccccc2)c1Sc1ccccc1 ?
BAP1 inh: inactive

What do the screens show for `Cc1ccc(Sc2nc3ccc(C)cn3c(=O)c2C=Nc2ccc(Cl)cc2)cc1`?
BAP1 inh: inactive

Results for O=c1[nH]c(SCc2cc(=O)n3ccccc3n2)nc2c1CCC2 ?
AP complement: -4; BAP1 inh: inactive; Ec RNAP inh: 2

What do the screens show for `O=c1[nH]c2cc(Cl)c(Cl)cc2[nH]c1=O`?
BAP1 inh: active

What do the screens show for `N#Cc1ccc(-c2ccco2)nc1SCC(=O)c1ccc(Cl)cc1`?
Ec RNAP inh: 21*

What do the screens show for `O=C(CCCNS(=O)(=O)c1cccc2nsnc12)NCc1ccc(F)cc1`?
AP complement: 13; BAP1 inh: inactive; Ec RNAP inh: 28*

How did N#Cc1c(NC(=O)CSc2ncnc3c2cnn3-c2ccccc2Cl)sc2c1CCCC2 do in these assays?
AP complement: 13; BAP1 inh: active; Ec RNAP inh: 5

What do the screens show for `Cc1ccc(OCC(=O)Oc2ccc3c(c2)oc(=O)c2ccccc23)cc1`?
BAP1 inh: inactive

How did Cc1ccc(-c2nc3ccccc3[nH]2)cc1NC(=O)c1ccco1 do in these assays?
AP complement: 10; BAP1 inh: inactive; Ec RNAP inh: 3

What do the screens show for `Nc1c(C(O)(C(F)(F)F)C(F)(F)F)ccc2ccccc12`?
AP complement: 15; BAP1 inh: active; Ec RNAP inh: 4

Results for CCn1c(SCC(=O)Nc2ccc3c(c2)c2ccccc2n3CC)nnc1-c1cnccn1 ?
AP complement: 6; Ec RNAP inh: 9

How did Cc1ccc2[nH]c(=O)c(CN(CCO)Cc3nnnn3CCc3ccccc3)cc2c1 do in these assays?
AP complement: 8; BAP1 inh: inactive; Ec RNAP inh: 6

How did CCOc1ccc(C(=O)O)cc1OC do in these assays?
AP complement: -8; BAP1 inh: inactive

What do the screens show for `Cc1ccc(NC(=O)Cn2cnc3c(cnn3C(C)(C)C)c2=O)cc1`?
AP complement: 14; BAP1 inh: inactive; Ec RNAP inh: 22*

What do the screens show for `Cc1ccc2cc(CN(Cc3nnnn3C3CCCC3)C3CCCCC3)c(=O)[nH]c2c1C`?
AP complement: -6; BAP1 inh: inactive; Ec RNAP inh: 8

How did O=C(COc1ccccc1)Nc1cccc(-c2nnc(-c3ccccc3)o2)c1 do in these assays?
AP complement: 13; BAP1 inh: active; Ec RNAP inh: 0

Results for COc1cc(C(=O)Nc2cccc(-c3nc4cc(C)ccc4o3)c2C)cc(OC)c1OC ?
AP complement: 15; BAP1 inh: inactive; Ec RNAP inh: 3

What do the screens show for `Cc1ccsc1CC1C(=O)N(C)C(=O)N(C)C1=O`?
BAP1 inh: inactive

What do the screens show for `N#Cc1c(-c2ccco2)cc(C2CC2)nc1SCC(=O)c1ccccc1`?
AP complement: 19; BAP1 inh: inactive; Ec RNAP inh: 7

How did COc1ccc(-c2noc(-c3ccccc3F)n2)cc1 do in these assays?
AP complement: 17; BAP1 inh: inactive; Ec RNAP inh: 5

Results for COc1cccc(C2CC(=O)N3CN(c4cccc(Cl)c4C)CSC3=C2C#N)c1OC (stereo not given) ?
AP complement: 14; BAP1 inh: inactive; Ec RNAP inh: 4

What do the screens show for `CC1CCN(S(=O)(=O)c2ccc(NC(=O)Cn3nnc(-c4ccccc4)n3)cc2)CC1`?
AP complement: 3; BAP1 inh: inactive; Ec RNAP inh: 4

What do the screens show for `Cc1ccc(OC(=O)C(F)(F)F)c2c1NCCC2`?
AP complement: 35*; BAP1 inh: inactive; Ec RNAP inh: 3

Results for CCCCOc1ccc(C(=O)O)cc1 ?
AP complement: 15; BAP1 inh: inactive; Ec RNAP inh: 0

What do the screens show for `CCOC(=O)c1cnc(SCC(=O)Nc2cc(OC)cc(OC)c2)nc1N`?
AP complement: 7; BAP1 inh: inactive; Ec RNAP inh: 10

How did CCOC(=O)c1c(NC(=O)c2ccccc2NS(=O)(=O)c2cc([N+](=O)[O-])ccc2Cl)sc2c1CCC2 do in these assays?
BAP1 inh: inactive

Results for CCn1cc(C(=O)NCc2ccco2)c(=O)c2cc(S(=O)(=O)N3CCCCCC3)ccc21 ?
AP complement: -2; BAP1 inh: inactive; Ec RNAP inh: -5

How did CN(C1CCS(=O)(=O)C1)S(=O)(=O)c1ccc(N2CCCC2=O)cc1 (stereo not given) do in these assays?
AP complement: 7; BAP1 inh: inactive; Ec RNAP inh: 21*

How did O=P(O)(c1ccccc1)c1nccn1-c1ccccn1 do in these assays?
BAP1 inh: inactive

Results for O=C(CSc1nnc(CNc2ccc(Cl)cc2)o1)Nc1nc2c(s1)CCCC2 ?
AP complement: 2; BAP1 inh: inactive; Ec RNAP inh: 23*

What do the screens show for `COc1ccc(-c2cc(C(F)(F)F)n3ncc(C(=O)Nc4cccc(Cl)c4C)c3n2)cc1OC`?
BAP1 inh: inactive

How did COc1cc(C(=O)Nc2cccnc2)ccc1OCc1ccc(Cl)cc1 do in these assays?
BAP1 inh: inactive

How did CCc1ccc(C(=O)Nc2ccc(C(=O)O)cc2)cc1 do in these assays?
BAP1 inh: inactive

How did CC1CN(C2CCN(S(=O)(=O)Cc3ccccc3)CC2)CC(C)O1 (stereo not given) do in these assays?
BAP1 inh: inactive; Ec RNAP inh: 8

How did CCOC(=O)/C(C#N)=C1/C=CN(C)C(C)=N1 do in these assays?
AP complement: 33*; BAP1 inh: inactive

How did CN(C1CCCCC1)S(=O)(=O)c1ccc(-n2cnnn2)cc1 do in these assays?
AP complement: 4; BAP1 inh: inactive; Ec RNAP inh: -7

Results for O=C(NCCCN1CCOCC1)NC12CC3CC(CC(C3)C1)C2 ?
AP complement: 12; BAP1 inh: inactive; Ec RNAP inh: 64*

Results for Cc1ccc(-n2c(CNc3ccc(F)cc3)nnc2SCC(=O)N2CCCC2)cc1 ?
AP complement: 11; BAP1 inh: inactive; Ec RNAP inh: 36*

Results for O=C(CCCn1c(=S)[nH]c2ccccc2c1=O)NCc1ccco1 ?
AP complement: 7; BAP1 inh: inactive; Ec RNAP inh: 12

Results for O=C(NCc1ccco1)c1cc2n(n1)C(C(F)(F)F)CC(c1ccc(Cl)c(Cl)c1)N2 (stereo not given) ?
AP complement: 15; BAP1 inh: inactive

How did COc1ccc(-c2nnc(SCC(=O)Nc3ccccc3OC)o2)cc1 do in these assays?
AP complement: 11; BAP1 inh: inactive; Ec RNAP inh: -3

What do the screens show for `COc1cc(C(=O)Nc2cccc(-c3nc4ncccc4o3)c2C)cc(OC)c1OC`?
AP complement: 31*; BAP1 inh: inactive; Ec RNAP inh: -10

What do the screens show for `COc1cc2cc(C(c3nnnn3C3CCCC3)N3CCCCC3)c(=O)[nH]c2cc1OC` (stereo not given)?
AP complement: 31*; Ec RNAP inh: -16

Results for COc1ccc(C2C(C(=O)OCCOC(C)C)=C(C)NC3=C2C(=O)CC(C)(C)C3)c(OC)c1 (stereo not given) ?
BAP1 inh: inactive

How did Cc1cc(OCCN2CCOCC2)nc2ccccc12 do in these assays?
AP complement: 5; BAP1 inh: inactive; Ec RNAP inh: 30*

How did O=C1SC(SCc2ccccc2)=N/C1=C\c1ccco1 do in these assays?
AP complement: 8; Ec RNAP inh: 9

Screening data (PubChem BioAssay)
